The source of these data is PMC5014453 (Molecular Therapy. Nucleic Acids, 2016).

The test system of assay [1] is HBV proteins in HepG2.2.15 cells. Put plainly: Western blot of intracellular HBV proteins in HepG2.2.15 cells. The assay is classed as cell-based, Hepatitis B virus. The note with it: HepG2.2.15 cell lysates, 3TC 20 μmol/l. In general terms: In western blotting, separated proteins are transferred to a membrane and probed.
The test system of assay [2] is HBV DNA and RNA in HepG2.2.15 cells. Put plainly: Southern and northern blot of intracellular HBV DNA and RNA in HepG2.2.15 cells. The assay is classed as cell-based, Hepatitis B virus. As to conditions: southern blot, 48 hours, 3TC 20 μmol/l. The method in brief: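 HepG2.2.15 cells grown in DMEM with 10% FBS, penicillin and streptomycin at 37 °C, 5% CO2, then exposed to test compound; 3TC control at 20 μmol/l. Total RNA TRIzol-extracted, run on 1.5% formaldehyde agarose gel, HBV RNAs probed with the DIG probe also used for Southern blot; GAPDH DIG probe as internal control.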

The subject of assay [3] is HBV (pUC18-HBV1.3 hydrodynamic injection). The experiment in a line: Anti-HBV assay in an acute hepatitis B mouse model. The note with it: acute hepatitis B mice, real-time PCR, n = 5; Tat-PNA-DR 5.05 mg/kg, 3TC 0.5 mg/kg. In kind it is in vivo, BALB/c mice. (Quantitative PCR measures a nucleic acid by following its amplification.)

The structures appear in SMILES notation.

As to `Nc1ccn([C@@H]2CS[C@H](CO)O2)c(=O)n1` [3TC, lamivudine], in assay [1], the “intracellular HBV protein levels (HBsAg, HBV core protein, x protein, RT)” value is reported as “did not affect the expression of any HBV viral proteins”. Further, the “intracellular HBV DNA” value in assay [2] is recorded as “clearly inhibited the synthesis of HBV DNA”. In assay [3], the “average HBV DNA concentration in serum” value was 1.2 × 10^4 copies/ml.
